Activity calls are given as the source filed them. The calls are words filed in the database; no cut-off is given here.
Legend:
H9c2 [1] = assay: Cardiotoxicity against rat H9c2 cells at 12.09 ppm incubated for 30 mins by LDH release based CytoTox 96 assay relative to control; format: toxicity, cell-based; conditions: h9c2, 0.5 h
[2] = Hepatotoxicity against human HepG2 cells at 12.09 ppm incubated for 30 mins by LDH release based CytoTox 96 assay relative to control; format: toxicity, cell-based; conditions: hepg2, 0.5 h
[3] = molecular target: T1, Spike glycoprotein/Angiotensin-converting enzyme 2 (Severe acute respiratory syndrome coronavirus 2) (UniProt Q9BYF1+P0DTC2); assay: (§1) Inhibition of SARS CoV-2 S1 RBD/biotinylated ACE2 (unknown origin) protein-protein interaction preincubated with S1 protein for 60 mins followed by addition of ACE2 protein measured after 60 mins by ELISA; format: protein assay; conditions: time 120.0 min
Outline: (§2)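 SARS-CoV-2 S1 RBD coated at 2 µg/mL (60 min, 37 °C), then blocked with 1% BSA in PBS pH 7.2–7.4 (30 min, 37 °C). Compound (0.8, 4.0, 20.0 or 100.0 µM) incubated 60 min at 37 °C with 0.05% DMSO–PBS vehicle control. Biotin-ACE2 solution (0.5 µg/mL) added for 60 min, then ExtrAvidin-peroxidase (40 min) and OPD (10 min, RT, dark), read at 450 nm. Three trials; IC50 from four-parameter fit (bottom 0, Hill slope 1).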

[4] = molecular target: Spike glycoprotein/Angiotensin-converting enzyme 2 (Severe acute respiratory syndrome coronavirus 2, UniProt P0DTC2+Q9BYF1); assay: as §1; format: protein assay; outline: as §2
HK-2 [5] = assay: Nephrotoxicity against human HK-2 cells at 12.09 ppm incubated for 30 mins by LDH release based CytoTox 96 assay relative to control; format: toxicity, cell-based; conditions: hk-2, 0.5 h
[6] = molecular target: T1, Spike glycoprotein/Angiotensin-converting enzyme 2 (Severe acute respiratory syndrome coronavirus 2); assay: Inhibition of SARS CoV-2 S1 RBD/biotinylated ACE2 (unknown origin) protein-protein interaction at 0.8 uM preincubated with S1 protein for 60 mins followed by addition of ACE2 protein measured after 60 mins by ELISA relative to control; format: protein assay; conditions: time 120.0 min; outline: as §2
H9c2 [7] = assay: Cardiotoxicity against rat H9c2 cells at 2.07 ppm incubated for 30 mins by LDH release based CytoTox 96 assay relative to control; format: toxicity, cell-based; conditions: h9c2, 0.5 h
HK-2 [8] = assay: Nephrotoxicity against human HK-2 cells at 2.07 ppm incubated for 30 mins by LDH release based CytoTox 96 assay relative to control; format: toxicity, cell-based; conditions: hk-2, 0.5 h
[9] = Hepatotoxicity against human HepG2 cells at 2.07 ppm incubated for 30 mins by LDH release based CytoTox 96 assay relative to control; format: toxicity, cell-based; conditions: hepg2, 0.5 h
[10] = molecular target: T1, Spike glycoprotein/Angiotensin-converting enzyme 2 (Severe acute respiratory syndrome coronavirus 2); assay: Inhibition of SARS CoV-2 S1 RBD/biotinylated ACE2 (unknown origin) protein-protein interaction at 100 uM preincubated with S1 protein for 60 mins followed by addition of ACE2 protein measured after 60 mins by ELISA relative to control; format: protein assay; conditions: time 120.0 min; outline: as §2
HK-2 [11] = assay: Nephrotoxicity against human HK-2 cells at 4.71 ppm incubated for 30 mins by LDH release based CytoTox 96 assay relative to control; format: toxicity, cell-based; conditions: hk-2, 0.5 h
H9c2 [12] = assay: Cardiotoxicity against rat H9c2 cells at 4.71 ppm incubated for 30 mins by LDH release based CytoTox 96 assay relative to control; format: toxicity, cell-based; conditions: h9c2, 0.5 h
[13] = Hepatotoxicity against human HepG2 cells at 4.71 ppm incubated for 30 mins by LDH release based CytoTox 96 assay relative to control; format: toxicity, cell-based; conditions: hepg2, 0.5 h
[14] = molecular target: T1, Spike glycoprotein/Angiotensin-converting enzyme 2 (Severe acute respiratory syndrome coronavirus 2); assay: Inhibition of SARS CoV-2 S1 RBD/biotinylated ACE2 (unknown origin) protein-protein interaction at 100 uM preincubated with S1 protein for 60 mins followed by addition of ACE2 protein measured after 60 mins by ELISA; format: protein assay; conditions: time 120.0 min; outline: as §2
HK-2 [15] = assay: Nephrotoxicity against human HK-2 cells at 30.22 ppm incubated for 30 mins by LDH release based CytoTox 96 assay relative to control; format: toxicity, cell-based; conditions: hk-2, 0.5 h
H9c2 [16] = assay: Cardiotoxicity against rat H9c2 cells at 30.22 ppm incubated for 30 mins by LDH release based CytoTox 96 assay relative to control; format: toxicity, cell-based; conditions: h9c2, 0.5 h
[17] = Hepatotoxicity against human HepG2 cells at 30.22 ppm incubated for 30 mins by LDH release based CytoTox 96 assay relative to control; format: toxicity, cell-based; conditions: hepg2, 0.5 h
HK-2 [18] = assay: Nephrotoxicity against human HK-2 cells at 1.54 ppm incubated for 30 mins by LDH release based CytoTox 96 assay relative to control; format: toxicity, cell-based; conditions: hk-2, 0.5 h
[19] = Hepatotoxicity against human HepG2 cells at 1.54 ppm incubated for 30 mins by LDH release based CytoTox 96 assay relative to control; format: toxicity, cell-based; conditions: hepg2, 0.5 h
H9c2 [20] = assay: Cardiotoxicity against rat H9c2 cells at 1.54 ppm incubated for 30 mins by LDH release based CytoTox 96 assay relative to control; format: toxicity, cell-based; conditions: h9c2, 0.5 h
H9c2 [21] = assay: Cardiotoxicity against rat H9c2 cells at 1.03 ppm incubated for 30 mins by LDH release based CytoTox 96 assay relative to control; format: toxicity, cell-based; conditions: h9c2, 0.5 h
HK-2 [22] = assay: Nephrotoxicity against human HK-2 cells at 1.03 ppm incubated for 30 mins by LDH release based CytoTox 96 assay relative to control; format: toxicity, cell-based; conditions: hk-2, 0.5 h
[23] = Hepatotoxicity against human HepG2 cells at 1.03 ppm incubated for 30 mins by LDH release based CytoTox 96 assay relative to control; format: toxicity, cell-based; conditions: hepg2, 0.5 h

Spike glycoprotein/Angiotensin-converting enzyme 2, sequence (Q9BYF1 whole entry, looked up, other chains not shown): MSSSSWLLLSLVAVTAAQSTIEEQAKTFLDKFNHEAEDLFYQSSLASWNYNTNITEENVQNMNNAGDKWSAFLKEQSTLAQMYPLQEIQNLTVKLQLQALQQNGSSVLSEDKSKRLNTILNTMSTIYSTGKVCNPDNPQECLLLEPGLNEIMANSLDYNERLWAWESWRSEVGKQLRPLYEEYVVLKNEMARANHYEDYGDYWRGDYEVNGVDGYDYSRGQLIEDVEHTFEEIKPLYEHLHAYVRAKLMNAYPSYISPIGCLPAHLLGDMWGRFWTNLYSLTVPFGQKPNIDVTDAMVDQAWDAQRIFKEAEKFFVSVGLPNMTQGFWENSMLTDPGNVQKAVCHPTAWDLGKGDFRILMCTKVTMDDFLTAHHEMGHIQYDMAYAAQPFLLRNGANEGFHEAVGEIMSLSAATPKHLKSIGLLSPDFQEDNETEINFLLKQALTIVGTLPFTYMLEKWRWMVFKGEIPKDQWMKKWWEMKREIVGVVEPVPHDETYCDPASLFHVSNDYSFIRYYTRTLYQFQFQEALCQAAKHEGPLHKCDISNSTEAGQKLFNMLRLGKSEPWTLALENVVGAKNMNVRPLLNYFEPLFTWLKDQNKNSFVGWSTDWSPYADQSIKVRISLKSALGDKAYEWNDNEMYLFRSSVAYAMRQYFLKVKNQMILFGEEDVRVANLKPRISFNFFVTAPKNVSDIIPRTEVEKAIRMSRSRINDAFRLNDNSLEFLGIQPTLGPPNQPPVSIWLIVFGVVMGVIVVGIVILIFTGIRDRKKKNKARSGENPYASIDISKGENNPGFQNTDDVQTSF

For CCCOc1cc(O)c2c(=O)c(OCCC)c(-c3ccc(OCCC)c(OCCC)c3)oc2c1, the Activity (H9c2 [1]) was 1.05%, the Activity [2] was 0.39% and the inhibition [3] was “Dose-dependent-effect”. The IC50 [4] was 25.7 µM and the Activity (HK-2 [5]) was 1.71%.
Compound CCOc1cc(O)c2c(=O)c(OCC)c(-c3ccc(OCC)c(O)c3)oc2c1 has an inhibition [6] greater than 50%.
C=CCOc1cc(O)c2c(=O)c(OCC=C)c(-c3ccc(OCC=C)c(O)c3)oc2c1 showed an inhibition [6] greater than 50%.
For CCOc1cc(O)c2c(=O)c(OCC)c(-c3ccc(OCC)c(OCC)c3)oc2c1, the Activity (H9c2 [7]) was 0.11%, the Activity (HK-2 [8]) was 5.5% and the inhibition [3] was “Dose-dependent-effect”. The IC50 [4] was 5 µM and the Activity [9] was 1.47%.
For O=c1c(OCc2ccccc2)c(-c2ccc(OCc3ccccc3)c(O)c2)oc2cc(OCc3ccccc3)cc(O)c12, the inhibition [6] was greater than 50%.
O=c1c(OCc2ccc(F)cc2)c(-c2ccc(OCc3ccc(F)cc3)c(OCc3ccc(F)cc3)c2)oc2cc(OCc3ccc(F)cc3)cc(O)c12 gave an inhibition [10] of less than 50%.
With O=c1c(OCc2ccc(F)cc2)c(-c2ccc(OCc3ccc(F)cc3)c(O)c2)oc2cc(OCc3ccc(F)cc3)cc(O)c12 the Activity (HK-2 [11]) was 1.29%, the Activity (H9c2 [12]) was 1.21% and the inhibition [3] was “Dose-dependent-effect”. For the same compound, the IC50 [4] was 7.52 µM and the Activity [13] was 0.4%.
CC(=O)Oc1cc(O)c2c(=O)c(OC(C)=O)c(-c3ccc(OC(C)=O)c(OC(C)=O)c3)oc2c1 showed an inhibition [6] greater than 50%.
Work on CC(=O)Oc1cc(O)c2c(=O)c(OC(C)=O)c(-c3ccc(OC(C)=O)c(O)c3)oc2c1 yielded an inhibition [6] greater than 50%.
In the case of O=C(Oc1cc(O)c2c(=O)c(OC(=O)c3ccccc3)c(-c3ccc(OC(=O)c4ccccc4)c(OC(=O)c4ccccc4)c3)oc2c1)c1ccccc1, the inhibition [10] is reported as less than 50%.
Compound CCC(=O)Oc1cc(O)c2c(=O)c(OC(=O)CC)c(-c3ccc(OC(=O)CC)c(OC(=O)CC)c3)oc2c1 has an inhibition [6] greater than 50%.
For O=C1OC2(c3ccccc31)c1cc(I)c(O)c(I)c1Oc1c2cc(I)c(O)c1I [ERYTHROSINE], the inhibition [3] was “Dose-dependent-effect” and the IC50 [4] was 6.16 µM.
CCCOc1cc(O)c2c(=O)c(OCCC)c(-c3ccc(OCCC)c(O)c3)oc2c1 showed an inhibition [6] greater than 50%.
Compound O=C(Oc1cc(O)c2c(=O)c(OC(=O)c3ccccc3)c(-c3ccc(OC(=O)c4ccccc4)c(O)c3)oc2c1)c1ccccc1 has an inhibition [6] greater than 50%.
With O=c1c(OCc2ccccc2)c(-c2ccc(OCc3ccccc3)c(OCc3ccccc3)c2)oc2cc(OCc3ccccc3)cc(O)c12 the inhibition [10] was less than 50%.
For O=c1c(O)c(-c2ccc(O)c(O)c2)oc2cc(O)cc(O)c12 [QUERCETIN], the inhibition [14] was “inactive”, the Activity (HK-2 [15]) was 1.56% and the Activity (H9c2 [16]) was 12.93%. For the same compound, the Activity [17] was 1.74%.
With CCC(=O)Oc1cc(O)c2c(=O)c(OC(=O)CC)c(-c3ccc(OC(=O)CC)c(O)c3)oc2c1 the Activity (HK-2 [18]) was 0.26%, the Activity [19] was 0.21% and the inhibition [3] was “Dose-dependent-effect”. For the same compound, the IC50 [4] was 3.28 µM and the Activity (H9c2 [20]) was 1.95%.
In the case of C=CCOc1cc(O)c2c(=O)c(OCC=C)c(-c3ccc(OCC=C)c(OCC=C)c3)oc2c1, the Activity (H9c2 [21]) is reported as 1.83%, the Activity (HK-2 [22]) is reported as 0.04% and the inhibition [3] is reported as “Dose-dependent-effect”. It also gave an IC50 [4] of 2.22 µM and an Activity [23] of 0%.

— ChEMBL document CHEMBL6092129, “Inhibiting SARS-CoV-2 viral entry by targeting spike:ACE2 interaction with O-modified quercetin derivatives” (RSC Med Chem, 2024)
